The source of these data is ChEMBL document CHEMBL1138710, “A nonhydrolyzable analogue of phosphotyrosine, and related aryloxymethano- and aryloxyethano-phosphonic acids as motifs for inhibition of phosphatases” (Bioorg Med Chem Lett, 2004).

The structures appear in SMILES notation.

Assay [1] has as its target Alkaline phosphatase (Escherichia coli K-12) (UniProt P00634). Description: Inhibition constant for Escherichia coli alkaline phosphatase at pH 9. The essentials:
(§1)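 Competitive inhibition kinetics with p-nitrophenyl phosphate as substrate at 25°C, in 100 mM TRIS, 1 mM ZnCl2, 1 mM MgCl2, pH 9.0. Ki (mM) was derived from the competitive inhibition rate equation.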

The target in assay [2] is T1, Serine/threonine-protein phosphatase (Enterobacteria phage lambda) (UniProt P03772).
T1 sequence (whole entry): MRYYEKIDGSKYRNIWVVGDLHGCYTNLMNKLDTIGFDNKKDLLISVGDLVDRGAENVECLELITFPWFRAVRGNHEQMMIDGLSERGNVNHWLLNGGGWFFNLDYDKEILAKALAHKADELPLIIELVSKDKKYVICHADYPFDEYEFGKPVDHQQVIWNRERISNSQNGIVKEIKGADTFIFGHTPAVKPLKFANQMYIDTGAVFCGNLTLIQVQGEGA
Description: Inhibition constant for lambda protein phosphatase in presence of [Mn2+] at 5 mM pH 7.3.

Assay [3] in a line: Inhibition constant protein phosphatase 2C in presence of [Mn2+] at 5 mM pH 7.5. The gist of the method: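 Competitive inhibition kinetics with p-nitrophenyl phosphate substrate (Km 1.1 mM under these conditions) at 25°C, in 100 mM TRIS, 5 mM MnCl2, 1 mM DTT, pH 7.5. Ki (mM) was derived from the competitive inhibition rate equation.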
The species entered for assay [4] is Homo sapiens. Description: Inhibition constant for human placental alkaline phosphatase at pH 9. The gist of the method: as §1
Assay [5] concerns the target Secreted effector protein (Yersinia pestis) (UniProt O68720). The experiment in a line: Inhibition constant for YOP protein tyrosine phosphatase at pH 6.6. The gist of the method: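 Competitive Ki (mM) measured at 25°C against p-nitrophenyl phosphate substrate, in 100 mM succinate, 150 mM NaCl, pH 6.6.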
For assay [6], the species on record is Homo sapiens. The experiment in a line: Inhibition constant for human placental alkaline phosphatase at pH 9; No reduction in rate.
A short description of assay [7]: Inhibition constant for protein phosphatase 2C in presence of [Mn2+] at 1 mM pH 7.5. The gist of the method: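 Kinetics at 25°C with p-nitrophenyl phosphate substrate in 100 mM TRIS, 1 mM MnCl₂, 1 mM DTT, pH 7.5. Mn²⁺ was lowered from 5 mM for compounds precipitating at that level. Substrate Km was 1.1 mM and matched within error at both Mn²⁺ levels. Ki (mM) from a competitive inhibition model.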

In assay [8] the target is Alkaline phosphatase (Escherichia coli K-12) (UniProt P00634). The experiment in a line: Inhibition constant for Escherichia coli alkaline phosphatase at pH 9; No reduction in rate.
Chain of Alkaline phosphatase (Escherichia coli K-12) (P00634 whole entry): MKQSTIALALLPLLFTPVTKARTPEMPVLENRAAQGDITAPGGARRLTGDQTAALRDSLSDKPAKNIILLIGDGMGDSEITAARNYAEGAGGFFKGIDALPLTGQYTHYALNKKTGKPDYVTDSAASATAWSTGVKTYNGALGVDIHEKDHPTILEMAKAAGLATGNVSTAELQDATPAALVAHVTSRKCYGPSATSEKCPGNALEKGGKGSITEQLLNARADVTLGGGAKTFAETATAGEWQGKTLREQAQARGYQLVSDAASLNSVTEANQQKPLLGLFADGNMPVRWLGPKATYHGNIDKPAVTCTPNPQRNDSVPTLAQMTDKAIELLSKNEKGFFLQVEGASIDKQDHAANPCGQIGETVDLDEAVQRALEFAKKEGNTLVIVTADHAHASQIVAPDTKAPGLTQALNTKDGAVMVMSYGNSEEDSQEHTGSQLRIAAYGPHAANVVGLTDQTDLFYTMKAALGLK

For `O=C(O)Cc1ccc(OCCP(=O)(O)O)cc1`, the Inhibition turned out to be 0.6 mM in assay [1]; 0.12 mM in assay [2]; 0.23 mM in assay [3]; 0.14 mM in the assay filed under Homo sapiens [4]; 19 mM in assay [5].

In the case of `N[C@@H](Cc1ccc(OCP(=O)(O)O)cc1)C(=O)O`, the Inhibition is 5 mM in assay [1]; 0.02 mM in assay [2]; 0.76 mM in assay [3]; 1.7 mM in the assay listed under Homo sapiens [4]; 21 mM in assay [5].

As for `O=C(O)Cc1ccc(OCP(=O)(O)O)cc1`, the Inhibition in assay [1] is 5.1 mM; in assay [2], 0.19 mM; in assay [3], 0.13 mM; in the assay filed under Homo sapiens [6] it was “No inhibition”; in assay [5], 12 mM.

Take `O=C(O)c1cccc2cc(OCP(=O)(O)O)ccc12`: the Inhibition in assay [1] amounted to 4.2 mM; in assay [2] it was 0.03 mM; in assay [3] it was 0.06 mM; in the assay filed under Homo sapiens [4] it was 3.4 mM; in assay [5], 2.2 mM.

Turning to `N[C@H](Cc1ccc(OCP(=O)(O)O)cc1)C(=O)O`, the Inhibition stood at 4.8 mM in assay [1]; 0.03 mM in assay [2]; 0.34 mM in assay [3]; 1.85 mM in the assay listed under Homo sapiens [4]; 0.63 mM in assay [5].

Turning to `O=P(O)(O)COc1ccc2ccccc2c1`, the Inhibition in assay [1] was 4 mM; in assay [2] it was “Precipitation”; in assay [3] it was “Precipitation”; in the assay filed under Homo sapiens [4] it was 1.1 mM; in assay [5], 6.3 mM.

Consider `O=P(O)(O)CCSc1ccccc1`, for which the Inhibition in assay [1] is 0.9 mM; in assay [2] it was 0.14 mM; in the assay listed under Homo sapiens [4] it was 0.69 mM; in assay [7], 0.3 mM; in assay [5], 10 mM.

Regarding `O=P(O)(O)CCOc1ccccc1`, the Inhibition in assay [1] was determined as 0.1 mM; in assay [2] it was 0.05 mM; in the assay listed under Homo sapiens [4], 0.11 mM; in assay [7], 0.4 mM; in assay [5], 2.17 mM.

`O=P(O)(O)COc1ccccc1`: the Inhibition is 0.27 mM in assay [2]; 0.9 mM in the assay filed under Homo sapiens [4]; “No inhibition” in assay [8]; 0.32 mM in assay [7]; 5 mM in assay [5].

For the compound `O=P(O)(O)CSc1ccccc1`, the Inhibition in assay [1] worked out at 0.04 mM; in assay [2], 0.33 mM; in the assay listed under Homo sapiens [4], 0.13 mM; in assay [7], 0.17 mM; in assay [5], 4.6 mM.
